In ChEMBL document CHEMBL1122664, “Synthesis and evaluation of 19-aza- and 19-aminoandrostenedione analogues as potential aromatase inhibitors” (J Med Chem, 1984):
Several values for one entry are separate records, joined by “and”; a condition that tells them apart may be missing. Equal values may be shown once.

Assays:
Aromatase [1] = biological target: T1, Aromatase (Homo sapiens, UniProt P11511); test: Inhibition of 0.25 uM [1-3H]-androst-4-ene-3,17-dione binding to Cytochrome P450 19A1
T1 sequence (P11511 whole entry): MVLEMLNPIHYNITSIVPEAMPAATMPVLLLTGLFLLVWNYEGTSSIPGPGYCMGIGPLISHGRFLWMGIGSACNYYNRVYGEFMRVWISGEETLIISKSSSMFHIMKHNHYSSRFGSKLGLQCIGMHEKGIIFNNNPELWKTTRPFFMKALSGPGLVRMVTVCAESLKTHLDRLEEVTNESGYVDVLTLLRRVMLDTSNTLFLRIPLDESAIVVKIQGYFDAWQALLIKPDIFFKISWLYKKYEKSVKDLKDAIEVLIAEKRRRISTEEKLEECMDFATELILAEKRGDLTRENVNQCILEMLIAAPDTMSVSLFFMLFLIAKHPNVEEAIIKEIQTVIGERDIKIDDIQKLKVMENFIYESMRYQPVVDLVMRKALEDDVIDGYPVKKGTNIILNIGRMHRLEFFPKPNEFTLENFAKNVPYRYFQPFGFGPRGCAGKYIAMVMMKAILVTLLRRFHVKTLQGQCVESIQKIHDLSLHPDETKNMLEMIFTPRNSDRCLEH
Summary of the method: (§1)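 Tritiated water release assay using lyophilized, twice-washed human term placental microsomes (0.1 mg protein) with [1-³H]androstenedione at 0.25 μM (5 × KM) and inhibitor at 0.25 or 1.25 μM. NADPH-generating system in 10 mM K phosphate with KCl, EDTA and DTT; 15 min at 25 °C. Stopped with CHCl₃; charcoal-treated aqueous ³H₂O counted. Triplicates; % inhibition versus concurrent controls.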

Aromatase [2] = biological target: T1, Aromatase; test: Inhibition of 1.25 uM [1-3H]-androst-4-ene-3,17-dione binding to Cytochrome P450 19A1; summary of the method: as §1

Structure (SMILES)	Inhibition (Aromatase [1])	Inhibition (Aromatase [2])
C[C@]12CCC(=O)C=C1C[C@@H](Sc1ccc(N)cc1)[C@@H]1[C@@H]2CC[C@]2(C)C(=O)CC[C@@H]12	54.8%	83.1%
COC(=O)N[C@]12CCC(=O)C=C1CC[C@H]1[C@@H]3CCC(=O)[C@@]3(C)CC[C@@H]12	< 2%	< 2%
C[C@]12CC[C@H]3[C@@H](CCC4=CC(=O)CC[C@@]43CNC(=O)C(F)(F)F)[C@@H]1CCC2=O	2.5%	11.4%
C[C@]12CC[C@H]3[C@@H](CCC4=CC(=O)CC[C@@]43/C=N\O)[C@@H]1CCC2=O	8.6%	4.1%
CC(=O)NC[C@]12CCC(=O)C=C1CC[C@@H]1[C@@H]2CC[C@]2(C)C(=O)CC[C@@H]12	< 2%	13.2%
C[C@]12CC[C@H]3[C@@H](CCC4=CC(=O)CC[C@@]43N)[C@@H]1CCC2=O	9.4% and 6.9%	19.2% and 10.9%
C[C@]12CC[C@H]3[C@@H](CCC4=CC(=O)CC[C@@]43N=C=O)[C@@H]1CCC2=O	< 2%	< 2%
C[C@]12CCC(=O)C(O)=C1CC[C@@H]1[C@@H]2CC[C@]2(C)C(=O)CC[C@@H]12 [FORMESTANE]	50.1%	81.6%
